Data on four molecules can be found in article PMC9890663 (RSC Advances, 2023).

A word on the MIC: it is the least concentration at which growth counts as inhibited. As a reminder, the IC50 is the concentration that inhibits the measured activity by half. A lower IC50 goes with higher potency.

Data set [1] concerns calf thymus DNA (ct-DNA). Particulars: DNA intercalator; cited from earlier work.
A further data set relates to P. aeruginosa PAO1. The data set can be described thus: MIC, broth microdilution. The following applies: Pseudomonas aeruginosa, PAO1, 24 h. Type of data set: cell-based.
In another data set the test system is MRC-5 cells. Put plainly: Antiproliferative activity, MTT assay. Type of data set: cell-based, human.
The test system of data set [2] is C. albicans ATCC 10231. Put plainly: Inhibition of hyphae formation on Spider medium. The following applies: 0.5 × MIC, vs DMSO control. Type of data set: cell-based, Candida albicans.
The next data set concerns S. aureus ATCC 25923. Put plainly: MIC, broth microdilution. Particulars: Staphylococcus aureus, ATCC25923, 24 h. It is filed as cell-based. The method in brief: (§1)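 Broth microdilution. S. aureus ATCC 25923 followed CLSI M07-A8 at 5 × 10^5 cfu mL−1; Candida strains followed EUCAST yeast method v7.3.1 at 1 × 10^5 cfu mL−1. Test compound from a 50 mg mL−1 DMSO stock was tested from 500 μg mL−1 downward, with final DMSO <1% v/v. MIC was the lowest concentration inhibiting growth after 24 h at 37 °C, read on a plate reader.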

Data set [3] relates to C. albicans ATCC 10231. Put plainly: MIC, broth microdilution. It is filed as cell-based. The following applies: Candida albicans, ATCC10231, 24 h. The method in brief: as §1
For orientation: Dilution methods test growth across graded concentrations, often in twofold steps.

The subject of a further data set is C. albicans. Particulars: cited from earlier work.
Data set [4] concerns calf thymus DNA (ct-DNA). The data set can be described thus: Competitive EthBr-ct-DNA fluorescence emission study. Type of data set: binding. The procedure, abridged: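 Ethidium bromide displacement on calf thymus DNA in PBS pH 7.4, with ct-DNA quantified by A260 (ε 6.6 × 10^3 M−1 cm−1). [DNA]/[EthBr] was held at 10 while test compound (10 mM DMSO stock) was increased. Excitation was 545.0 nm, emission 550.0–750.0 nm. Ksv and Kq (τ0 10^-8 s) came from the Stern–Volmer equation; KA and n from a log(F0−F)/F vs log[complex] plot.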

In data set [5] the test system is Chromobacterium violaceum CV026. Put plainly: Anti-quorum sensing disc assay, violacein production. The following applies: 100 μg per disc. It is filed as cell-based. The method in brief: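 Agar-overlay disc assay. Inocula were grown overnight in LB at 30 °C and 180 rpm, with antibiotic for CV026. 50.0 μL of culture was seeded into 0.3% semi-solid LB agar and overlaid on LB plates. CV026 received N-hexanoyl-L-homoserine lactone (final 5.0 μM); S. marcescens ATCC 27117 received no autoinducer. Compound was placed on sterile discs and plates incubated overnight at 30 °C. Pigment inhibition was scored as white halo width (mm), distinct from growth-clearance zones.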

Data set [6] deals with C. albicans ATCC 10231. Put plainly: Biofilm formation assay, crystal violet staining. The following applies: MIC of the complexes applied. It is filed as cell-based, Candida albicans. The method in brief:
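Candida albicans ATCC 10231 biofilm assay, starting inoculum 1 × 10^6 cfu mL−1. Test compound was applied as two-fold serial dilutions from 3.5 down to 0.05 μg mL−1, then incubated 48 h at 37 °C. Adherent biomass was stained with crystal violet and read at 590.0 nm. The assay was repeated three times.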

Data set [7] concerns the target bovine serum albumin (BSA) (Bos taurus, UniProt P02769). Put plainly: BSA fluorescence emission quenching. It is filed as binding. The procedure, abridged:
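Tryptophan fluorescence quenching of 5 μM BSA in PBS pH 7.4, titrated with test compound (DMSO stock) up to 130 μM. Excitation was 290.0 nm and spectra were recorded at 295.0–500.0 nm, with quenching monitored at 365.0 nm. Ksv came from a Stern–Volmer plot, and Kq from Ksv with τ0 of 10^-8 s. KA and binding-site number n came from a log(F0−F)/F vs log[complex] plot.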

≈ marks a conversion by molar mass, not a printed value. Where “and” joins values, the source holds several entries; their conditions need not be identical. Equal entries are not always repeated. Where two headings read alike, the source gives them in different places.

Sequence of bovine serum albumin (BSA) (P02769 25-607): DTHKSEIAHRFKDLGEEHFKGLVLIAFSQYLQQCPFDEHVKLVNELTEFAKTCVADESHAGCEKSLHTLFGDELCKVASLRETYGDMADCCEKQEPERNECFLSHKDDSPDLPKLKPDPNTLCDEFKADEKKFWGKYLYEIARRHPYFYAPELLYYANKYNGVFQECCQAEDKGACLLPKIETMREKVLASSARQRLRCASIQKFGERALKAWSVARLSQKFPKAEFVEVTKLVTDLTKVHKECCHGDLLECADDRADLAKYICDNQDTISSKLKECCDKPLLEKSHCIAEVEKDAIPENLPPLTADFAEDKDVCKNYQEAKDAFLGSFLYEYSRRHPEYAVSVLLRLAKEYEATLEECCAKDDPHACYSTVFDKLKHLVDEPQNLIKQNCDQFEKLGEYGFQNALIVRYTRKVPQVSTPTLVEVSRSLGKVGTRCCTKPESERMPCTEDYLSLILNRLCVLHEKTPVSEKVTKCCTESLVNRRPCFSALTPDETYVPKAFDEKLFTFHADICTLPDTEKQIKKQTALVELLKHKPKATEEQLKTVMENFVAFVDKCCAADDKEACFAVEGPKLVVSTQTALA

For `C[n+]1c2ccccc2c(-c2c3ccccc3[n+](C)c3ccccc23)c2ccccc21` [lucigenin], the Hypochromism in the data set on calf thymus DNA (ct-DNA) [1] is on record as 50%.

Consider `COC(=O)c1cnc(-c2cnccn2)cc1C(=O)OC` [py-2pz, dimethyl 6-(pyrazine-2-yl)pyridine-3,4-dicarboxylate], for which the minimum inhibitory concentration (MIC) with P. aeruginosa PAO1 was > 1830 µM and > 500 µg/mL; with S. aureus ATCC 25923, > 1830 µM and > 500 µg/mL; in the data set on C. albicans ATCC 10231 [3], > 1830 µM and > 500 µg/mL. In the data set with MRC-5 cells (Homo sapiens, MRC5, 48 h, MRC-5, 48 h treatment), this molecule came in with an IC50 of 120 µg/mL (≈ 439 µM). In the data set on C. albicans ATCC 10231 [2], the “C. albicans hyphae formation” value is given as “did not show a potency to inhibit C. albicans filamentous growth”.

Turning to [CuCl2(py-2metz)]n, the minimum inhibitory concentration (MIC) in the data set on C. albicans was 31.25 µg/mL.

On to {[Ag(NO3)(py-2pz)]·0.5H2O}n [Complex 4], for which the Hypochromism worked out at 15.4% in the data set on calf thymus DNA (ct-DNA) [4] (EthBr-ct-DNA fluorescence) and 60.5% in data set [7] (BSA fluorescence at 365.0 nm). The K sv entry is reported as “(1.14 ± 0.01) × 10^3 M^−1” in the data set on calf thymus DNA (ct-DNA) [4] (Stern-Volmer constant, EthBr-ct-DNA, PBS pH 7.4) and “(2.10 ± 0.02) × 10^4 M^−1” in [7] (Stern-Volmer constant, BSA 5 μM, PBS pH 7.4). Moreover, the “K A” value with calf thymus DNA (ct-DNA) [4] (binding constant, ct-DNA) worked out at 2000 M⁻¹; in data set [7] (binding constant, BSA), 21500 M⁻¹. The K q in the data set with calf thymus DNA (ct-DNA) [4] (quenching constant, EthBr-ct-DNA) worked out at 1.14e+11 M⁻¹ s⁻¹; in data set [7] (quenching rate constant, BSA), 2.1e+12 M⁻¹ s⁻¹. The “clear zones of inhibition (antibacterial effect)” value in [5] was 5 mm. Besides, the “fold less toxic against MRC-5 than AgSD” value in the data set on MRC-5 cells is recorded as 1.7 fold. In addition, the “percentage of the formed C. albicans biofilms” value in the data set with C. albicans ATCC 10231 [6] stood at 62%.
